Assay outcomes (PubChem BioAssay)
HSF1 inh – HSF1 inhibition | activity change, negative = inhibition, % at 7.5 µM (by protocol) | 300,000 compounds, 0.77% hits | NIH3T3-HGL HSE-luciferase, MG132-induced, luminescence 8 h; hits give low values;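 active = more than half of replicate wells show activity change below -50%, luminescence cut by over half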;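 note: luciferase reports HSF-1 transcriptional activity via heat shock element; 0% = median of DMSO wells and -100% = zero luminescence signal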
GPR7 antagonist – antagonists of human GPR7 (neuropeptides B/W receptor 1) | P48145 | GPR7-expressing cells, fluorescence antagonist assay | inhibition, % at 4.4 µM | 290,000 compounds, 1.1% hits | AID 1861; in the data active = inhibition above about 16%, passing the limit was not always enough;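 note: cells stimulated with the agonist NPW; 0% = agonist with vehicle and 100% = vehicle without agonist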
Target sequence (P48145 whole entry, looked up): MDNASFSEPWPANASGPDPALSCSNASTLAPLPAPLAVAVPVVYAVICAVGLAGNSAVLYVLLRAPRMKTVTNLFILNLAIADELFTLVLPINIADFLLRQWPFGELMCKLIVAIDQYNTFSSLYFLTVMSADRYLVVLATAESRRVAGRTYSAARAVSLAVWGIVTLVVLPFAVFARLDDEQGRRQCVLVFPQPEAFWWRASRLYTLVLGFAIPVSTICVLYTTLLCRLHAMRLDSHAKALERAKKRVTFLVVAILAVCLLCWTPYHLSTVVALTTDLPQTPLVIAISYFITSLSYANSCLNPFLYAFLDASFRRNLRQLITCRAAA
HSF1 activator – increases HSF-1 driven luciferase reporter signal. 300,000 compounds, 1.7% hits. activation, % at 9 µM. NIH3T3-HGL HSF-1 luciferase reporter, MG132, 8 h; 100% = twice DMSO control signal;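 active = mean replicate activation of at least 50% with a set share of replicates each reaching 50%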;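 note: 0% = median of the neutral control wells and 100% = twice that signal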
697 NFkB inh – inhibitors of the PMA/ionomycin-induced NF-kB reporter in 697 B cells; inhibition, % at 4 µM; AID 435022; 697 B-cell NF-kB luciferase reporter, 16 h; 330,000 compounds, 0.33% hits; in the data active = inhibition above about 35%
T cruzi inh – blocks replication of Trypanosoma cruzi; T. cruzi beta-gal in NIH3T3, luminescence, 90 h; inhibition, % (concentration not given with the values); 300,000 compounds, 1.4% hits;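 active = mean inhibition across valid replicates above about 55%, limit read from the data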;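 note: signal also drops with host cell toxicity which is not excluded here; 0% = plate median of DMSO wells and 100% = zero luminescence signal; higher percent means less beta-gal luminescence so fewer parasites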
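System: mouse NIH/3T3 fibroblasts infected with β-gal-expressing T. cruzi Tulahuen C4 / Input: NIH/3T3 cells, 5,000 per well / Buffer or medium: Low-serum DMEM with 2% FBS / Probe or stimulus: 5000 reporter trypomastigotes per well / Schedule: ≥90 h infection period, 3 h prior cell attachment / Measured by: GalScreen luminescence, 60 min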
Jurkat NFkB inh – inhibitors of the PMA/ionomycin-induced NF-kB reporter in Jurkat cells; PMA/ionomycin-induced NF-kB luciferase reporter, luminescence; inhibition, % at 4 µM; 330,000 compounds, 0.53% hits; in the data active = inhibition above about 50%
* = called active by the depositor. This is a sample that favours compounds with a hit; in the whole collection about 4.8% have one here.

`C/C(N)=C(/C#N)C(=O)COC(=O)c1oc2ccccc2c1COC(C)C` gave GPR7 antagonist -3, 697 NFkB inh 1 and Jurkat NFkB inh -6.
`Cc1ccc(S(=O)(=O)NCC(c2ccco2)S(=O)(=O)c2ccccc2)cc1` (stereo not given) gave HSF1 inh -2, HSF1 activator 5, 697 NFkB inh 6, T cruzi inh 1 and Jurkat NFkB inh 8.
For CC(C)(C)C(=O)Cn1ncc(Cl)c(Cl)c1=O the results were HSF1 inh 0, GPR7 antagonist -11, HSF1 activator 15 and T cruzi inh -4.
For OC(COc1ccc2ccccc2c1Br)Cn1ccnc1 (stereo not given) the results were HSF1 inh -3, GPR7 antagonist -3, HSF1 activator 19, 697 NFkB inh -11, T cruzi inh 63* and Jurkat NFkB inh -2.
Screening CN1CCN(c2ccc(S(=O)(=O)N3CCCCC3)cc2NC(=O)COc2ccc([N+](=O)[O-])cc2)CC1 returned HSF1 inh 0, HSF1 activator -16, 697 NFkB inh 11, T cruzi inh 58* and Jurkat NFkB inh 8.
CC(C)NC(=O)Cn1cc(C(=O)C2CC2)c2ccccc21 was read as HSF1 inh 7, GPR7 antagonist -9, HSF1 activator 11, 697 NFkB inh 14, T cruzi inh -7 and Jurkat NFkB inh -13.
CCN1CCN(c2ccc(S(=O)(=O)N3CCCCC3)cc2NC(=O)Cc2ccccc2F)CC1 was read as HSF1 inh 3, HSF1 activator 33, 697 NFkB inh -13, T cruzi inh 55* and Jurkat NFkB inh -11.
Screening COc1ccc(NC(=O)/C(C#N)=C\c2cc(C)n(-c3ccc(Oc4ccc([N+](=O)[O-])cn4)cc3)c2C)cc1 returned HSF1 inh -2, GPR7 antagonist -5, HSF1 activator -2, 697 NFkB inh -23, T cruzi inh -7 and Jurkat NFkB inh 27.
`Fc1ccccc1-c1ccc(/C=N/Nc2nc3ccccc3[nH]2)o1` gave HSF1 inh 379, GPR7 antagonist -13, HSF1 activator 384*, 697 NFkB inh -45, T cruzi inh 29 and Jurkat NFkB inh -52.
`Cc1ccc(-n2c(SCC(=O)Nc3cc(S(=O)(=O)N4CCOCC4)ccc3Cl)nc3ccccc3c2=O)cc1` gave HSF1 inh 29, GPR7 antagonist -13, HSF1 activator 73*, 697 NFkB inh 18, T cruzi inh 50 and Jurkat NFkB inh -8.
For Oc1ccc(N2CCN(c3ncnc4sc(-c5ccccc5)cc34)CC2)cc1 the results were HSF1 inh -6, GPR7 antagonist 10, HSF1 activator -6 and T cruzi inh 58*.
For CCN1C(=O)S/C(=C\c2ccc(N3CCOCC3)cc2C)C1=O the results were HSF1 inh 45, GPR7 antagonist -2, HSF1 activator 65*, 697 NFkB inh -114, T cruzi inh 15 and Jurkat NFkB inh -123.
`CCN(CC)CCNC(=O)C1c2cc(OC)c(OC)cc2C(=O)N2CCc3ccccc3C12` (stereo not given) gave GPR7 antagonist -11, 697 NFkB inh -23 and Jurkat NFkB inh -9.
CC1CN(C(=O)CSc2nc(N)cc(N)n2)CC(C)O1 (stereo not given) was read as 697 NFkB inh -11 and Jurkat NFkB inh -24.
`COc1ccc(N(C(=O)c2ccco2)C(C(=O)NC2CCCC2)c2cccs2)cc1` (stereo not given) gave HSF1 inh 15, GPR7 antagonist -6, HSF1 activator 66*, 697 NFkB inh -5, T cruzi inh 10 and Jurkat NFkB inh -7.
COc1ccc(NC(=O)CC2C(=O)N(C)C(=S)N2CCc2ccccc2F)cc1 (stereo not given) was read as HSF1 inh 16, GPR7 antagonist -11, HSF1 activator -9, 697 NFkB inh 3, T cruzi inh 20 and Jurkat NFkB inh -20.
CCCNC(=O)c1ccc(N2CCC3(CC2)CC(c2cccc(Br)c2)=NO3)c(NC(=O)c2ccc(Br)cc2)c1 was read as HSF1 inh -89*, HSF1 activator -91, 697 NFkB inh 16, T cruzi inh 19 and Jurkat NFkB inh 1.
CC(OC(=O)c1cc(S(=O)(=O)N(C)c2ccccc2)ccc1Cl)C(=O)Nc1ccc2c(c1)OCCO2 (stereo not given) was read as HSF1 inh 8, GPR7 antagonist -6, HSF1 activator 27, 697 NFkB inh 3, T cruzi inh -1 and Jurkat NFkB inh 0.
